How the values were obtained:
Acanthocheilonema viteae = experiment: anti-filarial Activity was measured against Acanthocheilonema viteae in jirds at 25 mg/kg/day(5 days) dose; assay type: functional
Summary of the method: (§1)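 Jirds with established B. pahangi or A. viteae infections were given drug once daily for 5 days by subcutaneous injection, at the maximum tolerated dose and, where supply allowed, graded lower doses. Tolerance was first checked in noninfected jirds with a single 200 mg/kg oral or subcutaneous dose, watching 72 h for excessive weight loss or death. Macrofilarial suppression was the read-out.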

Brugia pahangi = experiment: anti-filarial Activity was measured against Brugia pahangi in jirds at 25 mg/kg/day(5 days) dose; assay type: functional; summary of the method: as §1
Onchocerca volvulus [1] = experiment: Colorimetric quantification of male Onchocerca volvulus viability, expressed as % inhibition of formazan formation at 3.1*10e-6 M conc. by using tetrazolium Dye MTT assay; assay type: functional
Summary of the method: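 Male O. volvulus dissected from human nodules within 24 h (kept in medium on ice), cultured without feeder cells in medium with 10% serum; drug from DMSO stock. MTT after 96 h: single worm, 0.5 mg/mL MTT, 30 min at 36.5 °C, formazan dissolved in DMSO 1 h at room temperature, absorbance 490 nm against DMSO blank.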

Onchocerca gutturosa [2] = experiment: Colorimetric quantification of male Onchocerca gutturosa viability, expressed as % inhibition of formazan formation at 1.21*10e-8M conc. by using tetrazolium Dye MTT assay; assay type: functional
Summary of the method: (§2)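 Single intact male O. gutturosa, cultured with LLCMK2 feeder cells in MEM + 10% heat-inactivated FCS (5% CO2), drug added from DMSO (≤0.016% DMSO in controls). MTT read after 168 h: worm in 0.5 mg/mL MTT, 30 min at 36.5 °C, formazan solubilized in DMSO 1 h at room temperature, absorbance 490 nm vs DMSO blank.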

Onchocerca gutturosa [3] = experiment: Colorimetric quantification of male Onchocerca gutturosa viability, expressed as % inhibition of formazan formation at 1.94*10e-7M conc. by using tetrazolium Dye MTT assay; assay type: functional; summary of the method: as §2
Onchocerca gutturosa [4] = experiment: Mean motility score for treated Onchocerca gutturosa involving LLCMK2 feeder cells at a concentration of 5*10e-5 M at 1.5 h; assay type: functional
Summary of the method: (§3)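 Single male O. gutturosa worms (obtained following abattoir slaughter) per well in Eagle's MEM with 10% heat-inactivated fetal calf serum, penicillin, streptomycin, amphotericin B and bicarbonate, over LLCMK2 feeder cells, 5% CO2 in air. Drug dissolved in DMSO; controls received matched DMSO ≤0.016%. Motility scored 0 (immotile) to 10 (maximum control activity) every 30 min to 4.5 h, then days 1, 2, 3, 4, 7.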

Onchocerca gutturosa [5] = experiment: Mean motility score for treated Onchocerca gutturosa involving LLCMK2 feeder cells at a concentration of 1.21*10e-8M at 168 h; assay type: functional
Summary of the method: (§4)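 One male O. gutturosa per well over LLCMK2 feeder cells in MEM with 10% heat-inactivated FCS, antibiotics and bicarbonate, 5% CO2; compound introduced in DMSO (≤0.016%, equal DMSO in controls). Motility scored 0 (immotile) to 10 (maximal control activity) every 30 min to 4.5 h, then at 1, 2, 3, 4 and 7 days.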

Onchocerca gutturosa [6] = experiment: Mean motility score for treated Onchocerca gutturosa involving LLCMK2 feeder cells at a concentration of 3.05*10e-9 M at 3 h; assay type: functional; summary of the method: as §3
Onchocerca gutturosa [7] = experiment: Mean motility score for treated Onchocerca gutturosa involving LLCMK2 feeder cells at a concentration of 3.05*10e-9 M at 4 h; assay type: functional; summary of the method: as §3
Onchocerca gutturosa [8] = experiment: Mean motility score for treated Onchocerca gutturosa involving LLCMK2 feeder cells at a concentration of 3.05*10e-9 M at 48 h; assay type: functional; summary of the method: as §3
Onchocerca gutturosa [9] = experiment: Mean motility score for treated Onchocerca gutturosa involving LLCMK2 feeder cells at a concentration of 1.21*10e-8M at 48 h; assay type: functional; summary of the method: as §4
Onchocerca gutturosa [10] = experiment: Mean motility score for treated Onchocerca gutturosa involving LLCMK2 feeder cells at a concentration of 1.21*10e-8M at 96 h; assay type: functional; summary of the method: as §4
Onchocerca gutturosa [11] = experiment: Mean motility score for treated Onchocerca gutturosa involving LLCMK2 feeder cells at a concentration of 1.94*10e-7M at 0.5 h; assay type: functional; summary of the method: as §4
Onchocerca gutturosa [12] = experiment: Mean motility score for treated Onchocerca gutturosa involving LLCMK2 feeder cells at a concentration of 1.94*10e-7M at 168 h(O = IMMOTILE); assay type: functional; summary of the method: as §4
Onchocerca volvulus [13] = experiment: Mean motility score for treated Onchocerca volvulus excluding LLCMK2 feeder cells at a concentration of 5*10e-5 M at 24 h
Onchocerca volvulus [14] = experiment: Mean motility score for treated Onchocerca volvulus excluding LLCMK2 feeder cells at a concentration of 5*10e-5 M at 72 h
Onchocerca volvulus [15] = experiment: Mean motility score for treated Onchocerca volvulus excluding LLCMK2 feeder cells at a concentration of 3.1*10e-6 M at 2 h
Onchocerca volvulus [16] = experiment: Mean motility score for treated Onchocerca volvulus excluding LLCMK2 feeder cells at a concentration of 3.1*10e-6 M at 72 h
Onchocerca volvulus [17] = experiment: Mean motility score for treated Onchocerca volvulus excluding LLCMK2 feeder cells at a concentration of 3.1*10e-6 M at 24 h
Onchocerca gutturosa [18] = experiment: Mean motility score for treated Onchocerca gutturosa involving LLCMK2 feeder cells at a concentration of 1.95*10e-8 M at 96 h; assay type: functional; summary of the method: as §4
Onchocerca gutturosa [19] = experiment: Mean motility score for treated Onchocerca gutturosa involving LLCMK2 feeder cells at a concentration of 1.95*10e-8 M at 4 h; assay type: functional; summary of the method: as §4
Onchocerca gutturosa [20] = experiment: Mean motility score for treated Onchocerca gutturosa involving LLCMK2 feeder cells at a concentration of 3.05*10e-8 M at 2 h; assay type: functional; conditions: in the assay text read “3.05*10e-9 M” for “3.05*10e-8 M”; summary of the method: as §4
Onchocerca gutturosa [21] = experiment: Colorimetric quantification of male Onchocerca gutturosa viability, expressed as % inhibition of formazan formation at 3.1*10e-6 M conc. by using tetrazolium Dye MTT assay; assay type: functional; summary of the method: as §2
Onchocerca gutturosa [22] = experiment: Mean motility score for treated Onchocerca gutturosa involving LLCMK2 feeder cells at a concentration of 4.88*10e-8M at 168 h; assay type: functional; summary of the method: as §3
Onchocerca gutturosa [23] = experiment: Mean motility score for treated Onchocerca gutturosa involving LLCMK2 feeder cells at a concentration of 4.88*10e-8M at 24 h; assay type: functional; summary of the method: as §3
Onchocerca gutturosa [24] = experiment: Mean motility score for treated Onchocerca gutturosa involving LLCMK2 feeder cells at a concentration of 4.88*10e-8M at 3 h; assay type: functional; summary of the method: as §3
Onchocerca gutturosa [25] = experiment: Mean motility score for treated Onchocerca gutturosa involving LLCMK2 feeder cells at a concentration of 1.95*10e-8 M at 3.5 h; assay type: functional; conditions: in the assay text read “1.95*10e-7 M” for “1.95*10e-8 M”; summary of the method: as §4
Onchocerca gutturosa [26] = experiment: Mean motility score for treated Onchocerca gutturosa involving LLCMK2 feeder cells at a concentration of 3.1*10e-6 M at 72 h; assay type: functional; summary of the method: as §3
Onchocerca gutturosa [27] = experiment: Mean motility score for treated Onchocerca gutturosa involving LLCMK2 feeder cells at a concentration of 3.1*10e-6 M at 0.5 h; assay type: functional; summary of the method: as §3
Onchocerca gutturosa [28] = experiment: Mean motility score for treated Onchocerca gutturosa involving LLCMK2 feeder cells at a concentration of 1.95*10e-8 M at 1.5 h; assay type: functional; summary of the method: as §4

SMILES	Suppression (Acanthocheilonema viteae) [%]	Suppression (Brugia pahangi) [%]	Inhibition (Onchocerca volvulus [1]) [%]	Motility (Onchocerca gutturosa [4])	Motility (Onchocerca gutturosa [6])	Motility (Onchocerca gutturosa [7])	Motility (Onchocerca gutturosa [8])	Motility (Onchocerca volvulus [13])	Motility (Onchocerca volvulus [14])	Motility (Onchocerca volvulus [15])	Motility (Onchocerca volvulus [16])	Motility (Onchocerca volvulus [17])	other results
C/C(=N\NC(S)=Nc1ccccc1N)c1ccccn1	94	100	65.3	9.5	7.5	5.8	6.3	4.4	2.4	6	1.2	1.6	Inhibition (Onchocerca gutturosa [2]): 27.9%; Inhibition (Onchocerca gutturosa [3]): 84.8%; Motility (Onchocerca gutturosa [5]): 1; Motility (Onchocerca gutturosa [9]): 7.3; Motility (Onchocerca gutturosa [10]): 3.8; Motility (Onchocerca gutturosa [11]): 9.8; Motility (Onchocerca gutturosa [12]): 0
C/C(=N\NC(=S)N1CCCCCC1)c1ccccn1	100	84	39.6	4.8	8.8	7.8	6.8	1.6	1	6.6	1	3.4	Motility (Onchocerca gutturosa [18]): 0; Motility (Onchocerca gutturosa [19]): 10; Motility (Onchocerca gutturosa [20]): 9.8; Inhibition (Onchocerca gutturosa [21]): 90.2%; Motility (Onchocerca gutturosa [22]): 0; Motility (Onchocerca gutturosa [23]): 4; Motility (Onchocerca gutturosa [24]): 9; Motility (Onchocerca gutturosa [25]): 10; Motility (Onchocerca gutturosa [26]): 0; Motility (Onchocerca gutturosa [27]): 9.5; Motility (Onchocerca gutturosa [28]): 9.5
